Assay results from ChEMBL document CHEMBL4376872, “Scaffold Hopping of Natural Product Evodiamine: Discovery of a Novel Antitumor Scaffold with Excellent Potency against Colon Cancer” (J Med Chem, 2020).
Activity calls are given as the source filed them. The rule behind the calls is not given here.

Tests used:
[1] = molecular target: Tubulin (Homo sapiens) (UniProt P68371+Q9H4B7+P0DPH7+P68366+Q13509+Q71U36+P04350+Q3ZCM7+P07437+P68363+Q9BQE3+Q6PEY2+Q13885+Q9BVA1+Q9BUF5); test: Inhibition of tubulin polymerization in human HCT116 cells assessed as disruption of microtubule by measuring clustered microtubule arrangement in cytosol around the nucleus at 0.4 to 10 uM incubated for 12 hrs by immunofluorescence based analysis; type: cell-based
Summary of the method: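 HCT116 cells were exposed to several concentrations for 12 h, with paclitaxel as the control. Nuclei were stained with DAPI and microtubules with mouse anti-α-tubulin. Microtubule organization was imaged by laser confocal microscopy.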

[2] = tested on: HCT-116; test: Induction of apoptosis in human HCT116 cells at 0.04 uM incubated for 24 hrs by annexin V-FITC and propidium iodide staining based flow cytometry (reference value: 0.86 %); type: functional
[3] = tested on: HCT-116; test: Cell cycle arrest in human HCT116 cells assessed as accumulation in G2 phase at 4 nM incubated for 24 hrs by propidium iodide staining based flow cytometry (reference value: 12.52 %); type: functional
[4] = tested on: HCT-116; test: Cell cycle arrest in human HCT116 cells assessed as accumulation in G1 phase at 36 nM incubated for 24 hrs by propidium iodide staining based flow cytometry (reference value: 45.18 %); type: functional
[5] = tested on: HCT-116; test: Cell cycle arrest in human HCT116 cells assessed as accumulation in G2 phase at 36 nM incubated for 24 hrs by propidium iodide staining based flow cytometry (reference value: 12.52 %); type: functional
[6] = Toxicity in mouse xenografted with human HCT116 cells assessed as reduction in body weight at 4 mg/kg, ip bid for 21 days administration starting from 10 days after tumor cell implantation measured every 2 or 4 days till the end of the treatment period; type: organism-based; conditions: in vivo
Summary of the method: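 Nude mice bearing HCT116 xenografts were given intraperitoneal doses on 21 consecutive days, with n = 6 per group including an untreated control group. Body weight was recorded to assess toxicity. Data are mean ± SEM, compared with the control group by Student's t test.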

[7] = molecular target: Poly [ADP-ribose] polymerase tankyrase-1 (Homo sapiens) (UniProt O95271); test: Inhibition of TNKS1 (unknown origin) using biotin-NAD+, NAD+ and sIDNA as substrate at 5 uM incubated for 1 hr by ELISA relative to control
[8] = molecular target: Poly [ADP-ribose] polymerase tankyrase-2 (Homo sapiens) (UniProt Q9H2K2); test: Inhibition of TNKS2 (unknown origin) using biotin-NAD+, NAD+ and sIDNA as substrate at 5 uM incubated for 1 hr by ELISA relative to control
[9] = molecular target: DNMT3A2/3L complex (Homo sapiens) (UniProt Q9Y6K1+Q9UJW3); test: Inhibition of DNMT3a/3L (unknown origin) using poly(dIdC) as substrate at 5 uM incubated for 3 hrs in presence of 20 uM SAM by fluorescence analysis; type: protein-complex assay
[10] = molecular target: Histone-lysine N-methyltransferase EZH2 (Homo sapiens) (UniProt Q15910); test: Inhibition of EZH2 (unknown origin) using plate-coated histone as substrate at 5 uM incubated for 90 mins in presence of 5 uM SAM by AlphaScreen assay relative to control
[11] = molecular target: CDK4/Cyclin D3 (Homo sapiens) (UniProt P11802+P30281); test: Inhibition of CDK4/Cyclin D3 (unknown origin) using Rb as substrate at 5 uM incubated for 40 mins in presence of 10 uM ATP by kinase-Glo luminescence assay relative to control; type: protein-complex assay
[12] = molecular target: CDK9/cyclin T1 (Homo sapiens) (UniProt O60563+P50750); test: Inhibition of CDK9/Cyclin T1 (unknown origin) using PDKtide as substrate at 5 uM incubated for 40 mins in presence of 10 uM ATP by kinase-Glo luminescence assay relative to control; type: protein-complex assay
[13] = molecular target: Matrix metalloproteinase-9 (Homo sapiens) (UniProt P14780); test: Inhibition of MMP9 (unknown origin) using Mca-PLGLDpaAR as substrate at 5 uM preincubated with enzyme for 2 hrs followed by incubation with substrate for 15 mins by fluorescence based analysis relative to control
[14] = molecular target: Tyrosine-protein kinase ABL1 (Homo sapiens) (UniProt P00519); test: Inhibition of Abl (unknown origin) using Abltide as substrate at 5 uM incubated for 40 mins in presence of 10 uM ATP by kiase-Glo luminescence assay relative to control
[15] = tested on: Tyrosine-protein kinase ABL1 (Homo sapiens), P00519 [T315I]; test: Inhibition of Abl T315I mutant (unknown origin) using Abltide as substrate at 5 uM incubated for 40 mins in presence of 10 uM ATP by kiase-Glo luminescence assay relative to control
[16] = molecular target: Lysine-specific demethylase 4A (Homo sapiens) (UniProt O75164); test: Inhibition of JMJD2A (unknown origin) using biotinylated histone H3 peptide as substrate at 5 uM incubated for 60 mins by AlphaScreen assay relative to control
[17] = molecular target: PI3-kinase p110-alpha/p85-alpha (Homo sapiens) (UniProt P27986+P42336); test: Inhibition of PI3K p110alpha/p85alpha (unknown origin) using PI3K lipid as substrate at 5 uM incubated for 40 mins in presence of 2.5 uM ATP by kinase-Glo luminescence assay relative to control; type: protein-complex assay

Sequence of Histone-lysine N-methyltransferase EZH2 (Homo sapiens) (Q15910 whole entry, looked up): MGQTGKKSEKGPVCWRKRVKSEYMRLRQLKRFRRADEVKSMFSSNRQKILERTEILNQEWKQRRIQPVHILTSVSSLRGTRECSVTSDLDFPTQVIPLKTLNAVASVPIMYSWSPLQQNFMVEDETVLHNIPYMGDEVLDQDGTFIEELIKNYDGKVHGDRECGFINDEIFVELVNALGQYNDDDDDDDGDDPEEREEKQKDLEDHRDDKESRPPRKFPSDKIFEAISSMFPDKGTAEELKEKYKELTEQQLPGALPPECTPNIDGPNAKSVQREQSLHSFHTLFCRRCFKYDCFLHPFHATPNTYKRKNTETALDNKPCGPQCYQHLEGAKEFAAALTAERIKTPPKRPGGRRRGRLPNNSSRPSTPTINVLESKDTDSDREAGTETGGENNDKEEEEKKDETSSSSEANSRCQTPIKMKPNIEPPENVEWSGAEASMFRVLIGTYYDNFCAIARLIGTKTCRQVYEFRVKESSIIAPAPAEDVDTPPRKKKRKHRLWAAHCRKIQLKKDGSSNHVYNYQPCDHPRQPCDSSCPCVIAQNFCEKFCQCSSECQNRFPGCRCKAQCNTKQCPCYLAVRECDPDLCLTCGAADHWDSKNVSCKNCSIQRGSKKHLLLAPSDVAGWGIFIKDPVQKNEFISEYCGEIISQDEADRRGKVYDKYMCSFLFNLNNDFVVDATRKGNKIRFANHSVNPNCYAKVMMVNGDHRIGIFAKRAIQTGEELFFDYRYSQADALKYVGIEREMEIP
Sequence of DNMT3A2/3L complex (Homo sapiens) (Q9UJW3 whole entry, looked up): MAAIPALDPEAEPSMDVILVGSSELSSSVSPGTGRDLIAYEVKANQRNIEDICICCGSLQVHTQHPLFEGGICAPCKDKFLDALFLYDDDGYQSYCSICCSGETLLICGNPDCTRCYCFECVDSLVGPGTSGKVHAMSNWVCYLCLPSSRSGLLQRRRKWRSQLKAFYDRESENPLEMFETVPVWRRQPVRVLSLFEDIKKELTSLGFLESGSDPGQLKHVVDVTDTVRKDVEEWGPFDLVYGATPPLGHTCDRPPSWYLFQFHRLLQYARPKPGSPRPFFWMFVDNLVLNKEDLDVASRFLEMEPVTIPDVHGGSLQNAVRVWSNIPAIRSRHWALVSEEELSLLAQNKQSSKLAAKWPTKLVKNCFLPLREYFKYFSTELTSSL
Sequence of DNMT3A2/3L complex (Homo sapiens) (Q9Y6K1 whole entry, looked up): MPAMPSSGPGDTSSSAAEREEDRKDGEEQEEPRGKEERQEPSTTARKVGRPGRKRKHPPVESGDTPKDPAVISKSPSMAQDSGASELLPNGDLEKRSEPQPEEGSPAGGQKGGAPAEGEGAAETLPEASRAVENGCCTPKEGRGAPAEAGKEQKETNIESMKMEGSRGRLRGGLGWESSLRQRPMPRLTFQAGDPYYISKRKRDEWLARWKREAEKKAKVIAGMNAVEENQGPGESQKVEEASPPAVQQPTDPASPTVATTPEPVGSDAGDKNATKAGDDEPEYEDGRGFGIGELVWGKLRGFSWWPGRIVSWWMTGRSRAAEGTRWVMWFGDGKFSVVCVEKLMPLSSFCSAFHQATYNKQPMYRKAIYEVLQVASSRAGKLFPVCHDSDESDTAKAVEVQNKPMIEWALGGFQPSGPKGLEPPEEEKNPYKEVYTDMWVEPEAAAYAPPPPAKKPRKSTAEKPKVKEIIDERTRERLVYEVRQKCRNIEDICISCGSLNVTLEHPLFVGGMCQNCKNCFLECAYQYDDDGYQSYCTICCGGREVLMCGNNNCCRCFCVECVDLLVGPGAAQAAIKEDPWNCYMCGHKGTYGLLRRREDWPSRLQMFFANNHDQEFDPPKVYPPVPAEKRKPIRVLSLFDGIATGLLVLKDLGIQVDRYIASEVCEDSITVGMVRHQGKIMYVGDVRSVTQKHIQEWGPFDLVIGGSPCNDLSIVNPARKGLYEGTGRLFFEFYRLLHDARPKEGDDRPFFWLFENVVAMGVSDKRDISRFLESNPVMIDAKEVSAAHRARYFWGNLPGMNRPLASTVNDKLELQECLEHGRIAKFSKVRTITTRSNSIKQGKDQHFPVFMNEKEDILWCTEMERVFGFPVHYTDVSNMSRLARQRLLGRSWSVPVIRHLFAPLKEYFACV
Sequence of Poly [ADP-ribose] polymerase tankyrase-2 (Homo sapiens) (Q9H2K2 whole entry): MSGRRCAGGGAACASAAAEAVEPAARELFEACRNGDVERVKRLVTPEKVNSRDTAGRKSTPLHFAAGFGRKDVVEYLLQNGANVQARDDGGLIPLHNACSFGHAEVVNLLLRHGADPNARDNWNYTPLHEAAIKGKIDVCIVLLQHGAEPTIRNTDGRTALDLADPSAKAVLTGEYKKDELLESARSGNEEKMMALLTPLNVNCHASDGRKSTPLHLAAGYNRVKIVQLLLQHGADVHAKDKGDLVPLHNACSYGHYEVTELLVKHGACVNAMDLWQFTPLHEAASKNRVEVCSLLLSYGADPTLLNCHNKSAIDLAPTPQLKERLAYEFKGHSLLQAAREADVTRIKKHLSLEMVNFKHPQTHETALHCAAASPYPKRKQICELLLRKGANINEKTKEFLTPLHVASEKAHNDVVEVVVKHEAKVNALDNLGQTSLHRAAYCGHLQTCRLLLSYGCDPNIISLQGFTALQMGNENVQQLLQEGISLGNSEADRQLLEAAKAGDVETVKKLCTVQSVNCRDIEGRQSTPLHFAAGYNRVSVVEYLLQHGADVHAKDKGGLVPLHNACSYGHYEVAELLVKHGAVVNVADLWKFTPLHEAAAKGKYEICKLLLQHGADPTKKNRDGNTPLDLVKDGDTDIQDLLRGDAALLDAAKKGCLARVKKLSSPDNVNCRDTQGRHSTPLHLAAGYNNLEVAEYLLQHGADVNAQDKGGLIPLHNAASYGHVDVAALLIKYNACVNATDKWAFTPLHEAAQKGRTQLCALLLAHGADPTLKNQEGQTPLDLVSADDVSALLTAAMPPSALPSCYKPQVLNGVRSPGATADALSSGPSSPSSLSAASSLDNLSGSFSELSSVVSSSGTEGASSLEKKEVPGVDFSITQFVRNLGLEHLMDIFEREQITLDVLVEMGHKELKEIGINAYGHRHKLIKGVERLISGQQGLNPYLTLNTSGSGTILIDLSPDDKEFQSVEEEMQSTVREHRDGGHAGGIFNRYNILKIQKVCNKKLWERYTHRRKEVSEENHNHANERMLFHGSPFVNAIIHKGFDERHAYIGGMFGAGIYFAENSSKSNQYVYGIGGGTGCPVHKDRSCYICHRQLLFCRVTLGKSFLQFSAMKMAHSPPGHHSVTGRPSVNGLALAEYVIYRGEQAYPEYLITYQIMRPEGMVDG
Sequence of Lysine-specific demethylase 4A (Homo sapiens) (O75164 whole entry): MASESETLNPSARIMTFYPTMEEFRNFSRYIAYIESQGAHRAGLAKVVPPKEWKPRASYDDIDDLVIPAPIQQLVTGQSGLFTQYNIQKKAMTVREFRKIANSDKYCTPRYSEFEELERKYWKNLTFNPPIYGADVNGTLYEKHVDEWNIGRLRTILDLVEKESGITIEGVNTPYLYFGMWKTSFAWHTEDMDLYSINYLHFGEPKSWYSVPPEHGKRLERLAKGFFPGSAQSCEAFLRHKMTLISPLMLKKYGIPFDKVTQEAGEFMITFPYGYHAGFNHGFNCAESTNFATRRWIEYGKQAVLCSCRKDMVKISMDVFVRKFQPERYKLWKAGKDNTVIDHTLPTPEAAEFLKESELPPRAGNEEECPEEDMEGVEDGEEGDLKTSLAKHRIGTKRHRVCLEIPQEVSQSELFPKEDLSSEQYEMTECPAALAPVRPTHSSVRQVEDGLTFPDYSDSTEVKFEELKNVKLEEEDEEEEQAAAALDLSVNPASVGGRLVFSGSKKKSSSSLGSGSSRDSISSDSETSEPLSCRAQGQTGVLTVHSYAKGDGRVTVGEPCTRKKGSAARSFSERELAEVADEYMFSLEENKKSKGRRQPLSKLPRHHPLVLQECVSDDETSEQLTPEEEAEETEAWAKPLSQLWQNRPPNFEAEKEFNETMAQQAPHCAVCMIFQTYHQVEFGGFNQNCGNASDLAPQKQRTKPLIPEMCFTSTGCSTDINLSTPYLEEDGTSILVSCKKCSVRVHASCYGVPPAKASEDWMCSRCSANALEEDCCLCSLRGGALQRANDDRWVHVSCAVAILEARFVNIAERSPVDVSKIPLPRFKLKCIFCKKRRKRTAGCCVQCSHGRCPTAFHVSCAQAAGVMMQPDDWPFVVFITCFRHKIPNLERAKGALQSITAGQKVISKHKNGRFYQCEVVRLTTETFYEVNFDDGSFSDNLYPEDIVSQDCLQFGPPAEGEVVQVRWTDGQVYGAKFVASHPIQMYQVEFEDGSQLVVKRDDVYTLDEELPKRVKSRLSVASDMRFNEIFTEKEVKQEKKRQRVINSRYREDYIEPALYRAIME
Sequence of Matrix metalloproteinase-9 (Homo sapiens) (P14780 whole entry): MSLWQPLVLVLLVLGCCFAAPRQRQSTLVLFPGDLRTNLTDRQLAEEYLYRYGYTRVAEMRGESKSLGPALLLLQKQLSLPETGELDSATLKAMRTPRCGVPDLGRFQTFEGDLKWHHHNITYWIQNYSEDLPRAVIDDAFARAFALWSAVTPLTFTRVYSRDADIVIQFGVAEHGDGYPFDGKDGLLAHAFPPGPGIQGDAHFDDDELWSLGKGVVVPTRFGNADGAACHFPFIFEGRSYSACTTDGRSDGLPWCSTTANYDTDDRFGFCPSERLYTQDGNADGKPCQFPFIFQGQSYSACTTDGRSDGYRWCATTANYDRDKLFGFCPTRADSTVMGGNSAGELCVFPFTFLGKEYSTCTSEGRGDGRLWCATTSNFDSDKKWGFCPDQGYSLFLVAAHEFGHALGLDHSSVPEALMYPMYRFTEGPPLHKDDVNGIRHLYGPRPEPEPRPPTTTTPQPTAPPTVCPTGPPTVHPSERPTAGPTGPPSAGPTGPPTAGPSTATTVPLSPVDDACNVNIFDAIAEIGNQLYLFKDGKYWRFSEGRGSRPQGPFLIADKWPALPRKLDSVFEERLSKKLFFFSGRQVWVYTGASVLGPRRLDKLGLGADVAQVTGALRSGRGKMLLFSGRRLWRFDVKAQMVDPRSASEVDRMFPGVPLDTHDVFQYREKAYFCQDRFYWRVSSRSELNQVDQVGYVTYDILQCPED

inhibition [1]: Active
inhibition [7]: < 20%
inhibition [8]: < 20%
inhibition [9]: < 20%
inhibition [10]: < 20%
inhibition [11]: < 20%
inhibition [12]: < 20%
inhibition [13]: < 20%
inhibition [14]: < 20%
inhibition [15]: < 20%
inhibition [16]: < 20%
inhibition [17]: < 20%
Structure (SMILES): COc1ccc2c(c1)cc1n2CCN2C(=O)c3cc(F)ccc3N(C)C12 (configuration not stated)
Activity [2]: 32.52%
Activity [3]: 17.73%
Activity [4]: 1.02%
Activity [5]: 84.13%
Activity [6]: Non-Toxic
